Test results reported in ChEMBL document CHEMBL3997832, “Development of MBRI-001, a deuterium-substituted plinabulin derivative as a potent anti-cancer agent” (Bioorg Med Chem Lett, 2017).

Key:
[1] = Metabolic stability in rat plasma assessed as esterase-mediated amide bond hydrolysis at 1 uM measured up to 100 mins by LC-MS/MS analysis; assay type: ADME; details: isolated protein
[2] = Metabolic stability in rat liver microsomes assessed as esterase-mediated amide bond hydrolysis at 2 uM measured up to 150 mins by LC-MS/MS analysis; assay type: ADME; details: 2.5 h
[3] = Elimination rate constant in Wistar rat at 5 mg/kg, iv; assay type: ADME, organism-based; details: in vivo
How it was run: (§1)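 Wistar rats, single intravenous dose of 5 mg·kg⁻¹, n=5; plasma concentration–time profile sampled, mean ± SD. Parameters (ke, t1/2, Tmax, Cmax, AUClast, AUC0–∞, Vz, CL, MRT) derived from the plasma curve.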

[4] = Half life in Wistar rat at 5 mg/kg, iv; assay type: ADME, organism-based; details: in vivo; how it was run: as §1
[5] = Tmax in Wistar rat at 5 mg/kg, iv; assay type: ADME, organism-based; details: in vivo; how it was run: as §1
[6] = Cmax in Wistar rat at 5 mg/kg, iv; assay type: ADME, organism-based; set-up: dose 5 mg/kg, route intravenous; details: in vivo; how it was run: as §1
[7] = AUClast in Wistar rat at 5 mg/kg, iv; assay type: ADME, organism-based; set-up: dose 5 mg/kg, route intravenous, time 0 - last; details: in vivo; how it was run: as §1
[8] = Observed AUC (0 to infinity) in Wistar rat at 5 mg/kg, iv; assay type: ADME, organism-based; set-up: dose 5 mg/kg, time infinity, route intravenous; details: in vivo; how it was run: as §1
[9] = Observed apparent volume of distribution in Wistar rat at 5 mg/kg, iv; assay type: ADME, organism-based; details: in vivo, read-out: Vz; how it was run: as §1
[10] = Observed clearance in Wistar rat at 5 mg/kg, iv; assay type: ADME, organism-based; details: in vivo; how it was run: as §1
[11] = MRTlast in Wistar rat at 5 mg/kg, iv; assay type: ADME, organism-based; details: in vivo; how it was run: as §1
NCI-H460 [12] = assay: Cytotoxicity against human NCI-H460 cells assessed as decrease in cell viability after 72 hrs by MTT assay; assay type: functional, cell-based; details: NCI-H460, 72 h
NCI-H446 = assay: Cytotoxicity against human NCI-H446 cells assessed as decrease in cell viability after 72 hrs by MTT assay; assay type: functional, cell-based; details: NCI-H446, 72 h
Jurkat = assay: Cytotoxicity against human Jurkat cells assessed as decrease in cell viability after 72 hrs by MTT assay; assay type: functional, cell-based
NCI-H460 [13] = assay: Antitumor activity against human NCI-H460 cells xenografted in iv dosed nude mouse assessed as tumor growth inhibition administered every 2 days for 21 days; assay type: functional, organism-based; details: tested as the 2H-labelled form
How it was run: (§2)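 NCI-H460 xenografts in nude mice, dosed intravenously at 3, 6 or 12 mg/kg every two days for 21 consecutive days (Q3D7); docetaxel 10 mg/kg as positive control. Tumor volumes followed, tumors excised and weighed at end of dosing; inhibitory rate calculated versus vehicle group; mean ± SD.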

NCI-H460 [14] = assay: Antitumor activity against human NCI-H460 cells xenografted in nude mouse assessed as tumor growth inhibition at 10 mg/kg, iv administered every 2 days for 21 days relative to vehicle-treated control; assay type: functional; details: read-out: TGI
How it was run: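 Nude mice bearing human NCI-H460 lung carcinoma xenografts, dosed by intravenous injection every two days for 21 consecutive days (legend states Q3D7), alongside vehicle controls. Tumor volumes were followed over the dosing period. At the end, tumors were excised and weighed, and inhibitory rates were calculated relative to vehicle. Data given as mean ± SD.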

Mus musculus [15] = assay: Toxicity in nude mouse xenografted with human NCI-H460 cells assessed as decrease in body weight at 10 mg/kg, iv administered every 2 days for 21 days; assay type: organism-based; set-up: scale not given: the % may be the effect or the level left; details: in vivo
How it was run: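 NCI-H460 lung carcinoma xenografts in nude mice, with intravenous injection every two days over 21 consecutive days (legend: Q3D7). Body weights were recorded across the administration period as a toxicity read-out. Data given as mean ± SD.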

NCI-H460 [16] = assay: Antitumor activity against human NCI-H460 cells xenografted in nude mouse assessed as tumor growth inhibition at 3 mg/kg, iv administered every 2 days for 21 days relative to vehicle-treated control; assay type: functional; details: read-out: TGI; how it was run: as §2
NCI-H460 [17] = assay: Antitumor activity against human NCI-H460 cells xenografted in nude mouse assessed as tumor growth inhibition at 6 mg/kg, iv administered every 2 days for 21 days relative to vehicle-treated control; assay type: functional; details: read-out: TGI; how it was run: as §2
NCI-H460 [18] = assay: Antitumor activity against human NCI-H460 cells xenografted in nude mouse assessed as tumor growth inhibition at 12 mg/kg, iv administered every 2 days for 21 days relative to vehicle-treated control; assay type: functional; details: read-out: TGI; how it was run: as §2
[19] = Drug uptake in tumor of nude mouse xenografted with human NCI-H460 cells at 3 mg/kg, iv administered every 2 days for 21 days; assay type: ADME, organism-based, Neoplasm; details: read-out: Drug uptake
How it was run: (§3)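 Nude mice bearing NCI-H460 xenografts given compound intravenously at 3, 6 or 12 mg/kg every two days for 21 days. Concentration in excised tumor tissue measured at end of treatment, expressed as ng/g.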

[20] = Drug uptake in tumor of nude mouse xenografted with human NCI-H460 cells at 6 mg/kg, iv administered every 2 days for 21 days; assay type: ADME, organism-based, Neoplasm; details: read-out: Drug uptake; how it was run: as §3
[21] = Drug uptake in tumor of nude mouse xenografted with human NCI-H460 cells at 12 mg/kg, iv administered every 2 days for 21 days; assay type: ADME, organism-based, Neoplasm; details: read-out: Drug uptake; how it was run: as §3
Mus musculus [22] = assay: Toxicity in nude mouse xenografted with human NCI-H460 cells assessed as decrease in body weight at 3 to 12 mg/kg, iv administered every 2 days for 21 days; assay type: organism-based; details: in vivo
How it was run: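 Nude mice bearing NCI-H460 xenografts dosed intravenously at 3, 6 or 12 mg/kg every two days for 21 days (Q3D7). Body weights recorded over the dosing period; mean ± SD.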

Compound	Stability [1]	Stability [2]	k el [3] [s⁻¹]	half-life [4] [min]	Tmax [5] [min]	Cmax [6] [ng/mL]	AUC(0-t) [7] [ng·h/mL]	AUC(0-inf) [8] [ng·h/mL]	Vd [9] [L/kg]	clearance [10] [mL/min/kg]	MRT last [11] [min]	IC50 (NCI-H460 [12]) [nM]	IC50 (NCI-H446) [nM]	IC50 (Jurkat) [nM]	also measured
CC(C)(C)c1[nH]cnc1/C=c1\[nH]c(=O)/c(=C/c2ccccc2)[nH]c1=O [PLINABULIN]	Stable	Stable	0.000189	67.8	1.2	5040	721	723	11.4	121	30	33.9	44.2	3.3	TGI (NCI-H460 [13]): Dose-dependent effect
CC(=O)O[C@@]12CO[C@@H]1C[C@H](O)[C@@]1(C)C(=O)[C@H](O)C3=C(C)[C@@H](OC(=O)[C@H](O)[C@@H](NC(=O)OC(C)(C)C)c4ccccc4)C[C@@](O)([C@@H](OC(=O)c4ccccc4)[C@H]21)C3(C)C [DOCETAXEL ANHYDROUS]	–	–	–	–	–	–	–	–	–	–	–	–	–	–	inhibition in vivo at 10 mg/kg (NCI-H460 [14]): 40%; Activity (Mus musculus [15]): 18.3%
[2H]/C(c1nc[nH]c1C(C)(C)C)=c1/[nH]c(=O)/c(=C/c2ccccc2)[nH]c1=O	Stable	Stable	0.000139	88.2	1.2	7280	1520	1520	7.72	58.8	101	33.2	22	4.3	inhibition in vivo at 3 mg/kg (NCI-H460 [16]): 28.8%; inhibition in vivo at 6 mg/kg (NCI-H460 [17]): 44.8%; inhibition in vivo at 12 mg/kg (NCI-H460 [18]): 48%; concentration at 21 days [19]: 316 ng/g; concentration at 21 days [20]: 809 ng/g; concentration at 21 days [21]: 2490 ng/g; Activity (Mus musculus [22]): Non-Toxic
